ChEMBL document CHEMBL1145439, “Fluorine-18-labeled benzamide analogues for imaging the sigma2 receptor status of solid tumors with positron emission tomography” (J Med Chem, 2007)
pKi: −log10 of the molar value.

Key:
[1] = Tumor to muscle ratio of the drug in mouse EMT6 tumor bearing BALB/c mouse at 10 to 20 uCi after 2 hrs; type: ADME, tissue-based, Muscle tissue
Summary of the method: (§1)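 Tumor-bearing female Balb/c mice (EMT-6 s.c. allograft, ~0.2 cm3) given 10-20 µCi 18F tracer in saline i.v. via tail vein; ≥4 per group; killed 120 min later. Tissues weighed and gamma-counted; ratio = tumor %ID/g divided by that organ's %ID/g.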

[2] = Tumor to fat ratio of the drug in mouse EMT6 tumor bearing BALB/c mouse at 10 to 20 uCi after 2 hrs; type: ADME; summary of the method: as §1
Blood [3] = test: Biodistribution in blood of mouse EMT6 tumor bearing BALB/c mouse at 10 to 20 uCi after 5 mins; type: ADME, organism-based; conditions: in vivo
Summary of the method: (§2)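 EMT-6 cells (5×10^5 in 100 µL PBS) implanted s.c. in scapular region of female Balb/c mice (~2 months, 17-22 g); studied 7-10 days later at ~0.2 cm3 tumor. 18F tracer 10-20 µCi in 100-150 µL saline via tail vein; ≥4 mice per time point; tissue removed at sacrifice, weighed, gamma-counted; %ID/g calculated.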

Blood [4] = test: Biodistribution in blood of mouse EMT6 tumor bearing BALB/c mouse at 10 to 20 uCi after 30 mins; type: ADME, organism-based; conditions: in vivo, 0.5 h; summary of the method: as §2
Blood [5] = test: Biodistribution in blood of mouse EMT6 tumor bearing BALB/c mouse at 10 to 20 uCi after 60 mins; type: ADME, organism-based; conditions: in vivo, 1 h; summary of the method: as §2
Blood [6] = test: Biodistribution in blood of mouse EMT6 tumor bearing BALB/c mouse at 10 to 20 uCi after 120 mins; type: ADME, organism-based; conditions: in vivo, 2 h; summary of the method: as §2
Lung [7] = test: Biodistribution in lung of mouse EMT6 tumor bearing BALB/c mouse at 10 to 20 uCi after 5 mins; type: ADME, organism-based; conditions: in vivo; summary of the method: as §2
Lung [8] = test: Biodistribution in lung of mouse EMT6 tumor bearing BALB/c mouse at 10 to 20 uCi after 30 mins; type: ADME, organism-based; conditions: in vivo, 0.5 h; summary of the method: as §2
Lung [9] = test: Biodistribution in lung of mouse EMT6 tumor bearing BALB/c mouse at 10 to 20 uCi after 60 mins; type: ADME, organism-based; conditions: in vivo, 1 h; summary of the method: as §2
Lung [10] = test: Biodistribution in lung of mouse EMT6 tumor bearing BALB/c mouse at 10 to 20 uCi after 120 mins; type: ADME, organism-based; conditions: in vivo, 2 h; summary of the method: as §2
Liver [11] = test: Biodistribution in liver of mouse EMT6 tumor bearing BALB/c mouse at 10 to 20 uCi after 5 mins; type: ADME, organism-based; conditions: in vivo; summary of the method: as §2
Liver [12] = test: Biodistribution in liver of mouse EMT6 tumor bearing BALB/c mouse at 10 to 20 uCi after 30 mins; type: ADME, organism-based; conditions: in vivo, 0.5 h; summary of the method: as §2
Liver [13] = test: Biodistribution in liver of mouse EMT6 tumor bearing BALB/c mouse at 10 to 20 uCi after 60 mins; type: ADME, organism-based; conditions: in vivo, 1 h; summary of the method: as §2
Liver [14] = test: Biodistribution in liver of mouse EMT6 tumor bearing BALB/c mouse at 10 to 20 uCi after 120 mins; type: ADME, organism-based; conditions: in vivo, 2 h; summary of the method: as §2
Kidney [15] = test: Biodistribution in kidney of mouse EMT6 tumor bearing BALB/c mouse at 10 to 20 uCi after 5 mins; type: ADME, organism-based; conditions: in vivo; summary of the method: as §2
Kidney [16] = test: Biodistribution in kidney of mouse EMT6 tumor bearing BALB/c mouse at 10 to 20 uCi after 30 mins; type: ADME, organism-based; conditions: in vivo, 0.5 h; summary of the method: as §2
Kidney [17] = test: Biodistribution in kidney of mouse EMT6 tumor bearing BALB/c mouse at 10 to 20 uCi after 60 mins; type: ADME, organism-based; conditions: in vivo, 1 h; summary of the method: as §2
Kidney [18] = test: Biodistribution in kidney of mouse EMT6 tumor bearing BALB/c mouse at 10 to 20 uCi after 120 mins; type: ADME, organism-based; conditions: in vivo, 2 h; summary of the method: as §2
Muscle tissue [19] = test: Biodistribution in muscle of EMT6 tumor bearing BALB/c mouse at 10 to 20 uCi after 5 mins; type: ADME, organism-based; conditions: in vivo; summary of the method: as §2
Muscle tissue [20] = test: Biodistribution in muscle of mouse EMT6 tumor bearing BALB/c mouse at 10 to 20 uCi after 30 mins; type: ADME, organism-based; conditions: in vivo, 0.5 h; summary of the method: as §2
Muscle tissue [21] = test: Biodistribution in muscle of mouse EMT6 tumor bearing BALB/c mouse at 10 to 20 uCi after 60 mins; type: ADME, organism-based; conditions: in vivo, 1 h; summary of the method: as §2
Muscle tissue [22] = test: Biodistribution in muscle of mouse EMT6 tumor bearing BALB/c mouse at 10 to 20 uCi after 120 mins; type: ADME, organism-based; conditions: in vivo, 2 h; summary of the method: as §2
Adipose tissue [23] = test: Biodistribution in fat of mouse EMT6 tumor bearing BALB/c mouse at 10 to 20 uCi after 5 mins; type: ADME, organism-based; conditions: in vivo; summary of the method: as §2
Adipose tissue [24] = test: Biodistribution in fat of mouse EMT6 tumor bearing BALB/c mouse at 10 to 20 uCi after 30 mins; type: ADME, organism-based; conditions: in vivo, 0.5 h; summary of the method: as §2
Adipose tissue [25] = test: Biodistribution in fat of mouse EMT6 tumor bearing BALB/c mouse at 10 to 20 uCi after 60 mins; type: ADME, organism-based; conditions: in vivo, 1 h; summary of the method: as §2
Adipose tissue [26] = test: Biodistribution in fat of mouse EMT6 tumor bearing BALB/c mouse at 10 to 20 uCi after 120 mins; type: ADME, organism-based; conditions: in vivo, 2 h; summary of the method: as §2
Heart [27] = test: Biodistribution in heart of mouse EMT6 tumor bearing BALB/c mouse at 10 to 20 uCi after 5 mins; type: ADME, organism-based; conditions: in vivo; summary of the method: as §2
Heart [28] = test: Biodistribution in heart of mouse EMT6 tumor bearing BALB/c mouse at 10 to 20 uCi after 30 mins; type: ADME, organism-based; conditions: in vivo, 0.5 h; summary of the method: as §2
Heart [29] = test: Biodistribution in heart of mouse EMT6 tumor bearing BALB/c mouse at 10 to 20 uCi after 60 mins; type: ADME, organism-based; conditions: in vivo, 1 h; summary of the method: as §2
Heart [30] = test: Biodistribution in heart of EMT6 tumor bearing BALB/c mouse at 10 to 20 uCi after 120 mins; type: ADME, organism-based; conditions: in vivo, 2 h; summary of the method: as §2
Brain [31] = test: Biodistribution in brain of EMT6 tumor bearing BALB/c mouse at 10 to 20 uCi after 5 mins; type: ADME, organism-based; conditions: in vivo; summary of the method: as §2
Brain [32] = test: Biodistribution in brain of EMT6 tumor bearing BALB/c mouse at 10 to 20 uCi after 30 mins; type: ADME, organism-based; conditions: in vivo, 0.5 h; summary of the method: as §2
Brain [33] = test: Biodistribution in brain of EMT6 tumor bearing BALB/c mouse at 10 to 20 uCi after 60 mins; type: ADME, organism-based; conditions: in vivo, 1 h; summary of the method: as §2
Brain [34] = test: Biodistribution in brain of mouse EMT6 tumor bearing BALB/c mouse at 10 to 20 uCi after 120 mins; type: ADME, organism-based; conditions: in vivo, 2 h; summary of the method: as §2
Bone [35] = test: Biodistribution in bone of mouse EMT6 tumor bearing BALB/c mouse at 10 to 20 uCi after 5 mins; type: ADME, organism-based, Bone element; conditions: in vivo; summary of the method: as §2
Bone [36] = test: Biodistribution in bone of mouse EMT6 tumor bearing BALB/c mouse at 10 to 20 uCi after 30 mins; type: ADME, organism-based, Bone element; conditions: in vivo, 0.5 h; summary of the method: as §2
Bone [37] = test: Biodistribution in bone of mouse EMT6 tumor bearing BALB/c mouse at 10 to 20 uCi after 60 mins; type: ADME, organism-based, Bone element; conditions: in vivo, 1 h; summary of the method: as §2
Bone [38] = test: Biodistribution in bone of mouse EMT6 tumor bearing BALB/c mouse at 10 to 20 uCi after 120 mins; type: ADME, organism-based, Bone element; conditions: in vivo, 2 h; summary of the method: as §2
EMT6 [39] = test: Biodistribution in tumor of mouse EMT6 tumor bearing BALB/c mouse at 10 to 20 uCi after 5 mins; type: ADME, organism-based; conditions: emt6, 5 min; summary of the method: as §2
EMT6 [40] = test: Biodistribution in tumor of EMT6 tumor bearing BALB/c mouse 10 to 20 uCi after 30 mins; type: ADME, organism-based; conditions: emt6, 0.5 h; summary of the method: as §2
EMT6 [41] = test: Biodistribution in tumor of mouse EMT6 tumor bearing BALB/c mouse at 10 to 20 uCi after 60 mins; type: ADME, organism-based; conditions: emt6, 1 h; summary of the method: as §2
EMT6 [42] = test: Biodistribution in tumor of mouse EMT6 tumor bearing BALB/c mouse at 10 to 20 uCi after 120 mins; type: ADME, organism-based; conditions: emt6, 2 h; summary of the method: as §2
[43] = Decrease in tumor to muscle ratio of the drug in mouse EMT6 tumor bearing BALB/c mouse after 1 hr in presence of YUN-143; type: ADME; parameters: scale not given: the % may be the effect or the level left
Summary of the method: (§3)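 Blocking: 18F tracer coinjected i.v. with 1 mg/kg cold YUN-143 (σ1/σ2 ligand) into EMT-6 tumor-bearing female Balb/c mice; sacrificed at 60 min; tumor/muscle and tumor/fat ratios from %ID/g of gamma-counted tissues.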

[44] = Decrease in tumor to fat ratio of the drug in mouse EMT6 tumor bearing BALB/c mouse after 1 hr in presence of YUN-143; type: ADME; parameters: scale not given: the % may be the effect or the level left; summary of the method: as §3
[45] = target: Sigma non-opioid intracellular receptor 1 (Cavia porcellus, UniProt Q60492); test: Displacement of [3H](+)-pentazocine from sigma 1 receptor in guinea pig brain membrane after 90 mins; type: cell membranes
Sequence of Sigma non-opioid intracellular receptor 1 (Q60492 whole entry): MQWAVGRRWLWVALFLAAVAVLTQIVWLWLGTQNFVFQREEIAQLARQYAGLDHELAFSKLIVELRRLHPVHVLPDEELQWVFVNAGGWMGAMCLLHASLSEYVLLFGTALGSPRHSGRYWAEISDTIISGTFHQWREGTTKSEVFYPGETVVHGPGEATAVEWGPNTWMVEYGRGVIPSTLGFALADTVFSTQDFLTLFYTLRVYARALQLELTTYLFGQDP
Summary of the method: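 Guinea pig brain membranes (~300 µg protein) with ~5 nM [3H](+)-pentazocine, 90 min at room temperature; nonspecific binding with 10 µM haloperidol; stopped with ice-cold Tris/NaCl buffer, filtered, scintillation counted. IC50 by nonlinear regression, one-site fit; Ki by Cheng-Prusoff, mean ± SEM.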

[46] = Displacement of [3H]DTG from sigma 2 receptor in rat liver membrane after 120 mins; type: cell membranes
Summary of the method: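 Rat liver membranes (~300 µg protein) incubated with ~5 nM [3H]DTG plus 1 µM (+)-pentazocine to mask σ1 sites, 120 min at room temperature; 10 µM haloperidol defines nonspecific binding; filtration and scintillation counting. One-site nonlinear regression IC50, converted to Ki by Cheng-Prusoff; mean ± SEM.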

[47] = Selectivity for rat liver sigma 2 receptor over guinea pig brain sigma 1 receptor

COc1cc2c(cc1OC)CN(CCCCNC(=O)c1cc(I)cc(OC)c1OCC[18F])CC2
Ratio [1]: 8
Ratio [2]: 7
Drug uptake (Blood [3]): 1.82 % ID/g
Drug uptake (Blood [4]): 1.23 % ID/g
Drug uptake (Blood [5]): 0.65 % ID/g
Drug uptake (Blood [6]): 0.28 % ID/g
Drug uptake (Lung [7]): 18.47 % ID/g
Drug uptake (Lung [8]): 3.75 % ID/g
Drug uptake (Lung [9]): 1.51 % ID/g
Drug uptake (Lung [10]): 0.74 % ID/g
Drug uptake (Liver [11]): 15.21 % ID/g
Drug uptake (Liver [12]): 10.73 % ID/g
Drug uptake (Liver [13]): 5.57 % ID/g
Drug uptake (Liver [14]): 2.61 % ID/g
Drug uptake (Kidney [15]): 19.98 % ID/g
Drug uptake (Kidney [16]): 7.73 % ID/g
Drug uptake (Kidney [17]): 3.5 % ID/g
Drug uptake (Kidney [18]): 1.34 % ID/g
Drug uptake (Muscle tissue [19]): 2.5 % ID/g
Drug uptake (Muscle tissue [20]): 0.73 % ID/g
Drug uptake (Muscle tissue [21]): 0.4 % ID/g
Drug uptake (Muscle tissue [22]): 0.15 % ID/g
Drug uptake (Adipose tissue [23]): 4.13 % ID/g
Drug uptake (Adipose tissue [24]): 1.36 % ID/g
Drug uptake (Adipose tissue [25]): 0.47 % ID/g
Drug uptake (Adipose tissue [26]): 0.17 % ID/g
Drug uptake (Heart [27]): 5.6 % ID/g
Drug uptake (Heart [28]): 1.54 % ID/g
Drug uptake (Heart [29]): 0.69 % ID/g
Drug uptake (Heart [30]): 0.39 % ID/g
Drug uptake (Brain [31]): 0.71 % ID/g
Drug uptake (Brain [32]): 0.27 % ID/g
Drug uptake (Brain [33]): 0.14 % ID/g
Drug uptake (Brain [34]): 0.08 % ID/g
Drug uptake (Bone [35]): 2.23 % ID/g
Drug uptake (Bone [36]): 2.01 % ID/g
Drug uptake (Bone [37]): 0.93 % ID/g
Drug uptake (Bone [38]): 0.59 % ID/g
Drug uptake (EMT6 [39]): 3.05 % ID/g
Drug uptake (EMT6 [40]): 3.11 % ID/g
Drug uptake (EMT6 [41]): 2.15 % ID/g
Drug uptake (EMT6 [42]): 1.15 % ID/g
Activity [43]: 50%
Activity [44]: 50%

COc1cc2c(cc1OC)CN(CCCCNC(=O)c1cc(Br)cc(OC)c1OCCF)CC2
pKi [45]: 4.82
pKi [46]: 6.41
Ratio Ki [47]: 40
